Active and inactive are the calls of the source. The calls are words filed in the database; no cut-off is given here.
What was measured:
[1] = target: T1, Death-associated protein kinase 3 (Homo sapiens, UniProt O43293); test: Inhibition of DAPK3 at 10 uM
How it was run: (§1)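 Single-concentration screen of recombinant DAPK3 in the standard Z'-LYTE Ser/Thr 13 peptide reaction: peptide substrate and ATP in 50 mM HEPES pH 7.4, 10 mM MgCl2, 0.01% Brij-35, 0.5% DMSO. Percent inhibition of enzyme activity was read at the stated final compound concentration.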
Target sequence in this assay (O43293 whole entry, looked up): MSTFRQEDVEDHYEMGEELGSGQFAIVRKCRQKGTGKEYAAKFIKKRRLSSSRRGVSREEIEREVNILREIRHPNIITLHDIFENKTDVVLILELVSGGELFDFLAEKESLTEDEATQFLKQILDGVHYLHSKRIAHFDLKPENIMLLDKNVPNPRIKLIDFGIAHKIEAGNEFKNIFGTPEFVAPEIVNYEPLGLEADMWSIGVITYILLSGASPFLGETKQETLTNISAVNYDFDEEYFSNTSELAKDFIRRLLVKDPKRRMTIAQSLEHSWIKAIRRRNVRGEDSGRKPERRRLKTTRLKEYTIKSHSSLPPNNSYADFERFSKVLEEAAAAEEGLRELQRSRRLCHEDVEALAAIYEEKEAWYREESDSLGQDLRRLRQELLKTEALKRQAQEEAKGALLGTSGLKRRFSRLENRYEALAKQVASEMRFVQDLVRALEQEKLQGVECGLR

[2] = target: T1, Death-associated protein kinase 3; test: Inhibition of DAPK3 at 1 uM; how it was run: as §1
Target sequence in this assay (O43293 whole entry, looked up): as above

[3] = Inhibition of PKA at 10 uM
[4] = target: Fibroblast growth factor receptor 1 (Homo sapiens, UniProt P11362); test: Inhibition of FGFR1
How it was run: (§2)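 Selectivity panel run with ProfilerPro kinase kits following the kit protocol. Activity against each kinase was reported as an IC50 range: below 1 μM, between 1 and 10 μM, or above 10 μM.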

[5] = target: Hepatocyte growth factor receptor (Homo sapiens) (UniProt P08581); test: Inhibition of MET at 10 uM; how it was run: as §2
[6] = target: Ribosomal protein S6 kinase alpha-5 (Homo sapiens) (UniProt O75582); test: Inhibition of MSK1 at 10 uM; how it was run: as §2
[7] = target: Cyclin-dependent kinase 2 (Homo sapiens) (UniProt P24941); test: Inhibition of CDK2 at 10 uM; how it was run: as §2
[8] = target: Tyrosine-protein kinase BTK (Homo sapiens) (UniProt Q06187); test: Inhibition of BTK at 10 uM; how it was run: as §2
[9] = target: Tyrosine-protein kinase SYK (Homo sapiens) (UniProt P43405); test: Inhibition of SYK at 10 uM
[10] = target: Serine/threonine-protein kinase pim-2 (Homo sapiens) (UniProt Q9P1W9); test: Inhibition of PIM2 at 10 uM
[11] = target: Death-associated protein kinase 1 (Homo sapiens, UniProt P53355); test: Inhibition of DAPK1
How it was run: (§3)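 IC50 runs used the Z'-LYTE Ser/Thr 13 peptide format. Human recombinant DAPK1 was at 2.6 μg/mL final; DAPK3 was recombinant. Each kinase was incubated with 10 μM ATP and a range of inhibitor concentrations in 50 mM HEPES pH 7.4, 10 mM MgCl2, 0.01% Brij-35, 0.5% DMSO, with peptide substrate.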

[12] = target: Insulin-like growth factor 1 receptor (Homo sapiens) (UniProt P08069); test: Inhibition of IGF1R at 10 uM
[13] = target: Mitogen-activated protein kinase 14 (Homo sapiens) (UniProt Q16539); test: Inhibition of p38alpha at 10 uM
[14] = Inhibition of PKGalpha at 10 uM
[15] = target: Serine/threonine-protein kinase D2 (Homo sapiens) (UniProt Q9BZL6); test: Inhibition of PKD2 at 10 uM
[16] = target: Receptor-type tyrosine-protein kinase FLT3 (Homo sapiens) (UniProt P36888); test: Inhibition of FLT3 at 10 uM
[17] = target: Proto-oncogene tyrosine-protein kinase Src (Homo sapiens) (UniProt P12931); test: Inhibition of SRC at 10 uM
[18] = target: Serine/threonine-protein kinase MARK1 (Homo sapiens) (UniProt Q9P0L2); test: Inhibition of MARK1 at 10 uM
[19] = target: Serine/threonine-protein kinase Chk1 (Homo sapiens) (UniProt O14757); test: Inhibition of CHK1 at 10 uM; how it was run: as §2
[20] = target: Vascular endothelial growth factor receptor 2 (Homo sapiens, UniProt P35968); test: Inhibition of KDR; how it was run: as §2
[21] = target: Mitogen-activated protein kinase 3 (Homo sapiens) (UniProt P27361); test: Inhibition of Erk1 at 10 uM
[22] = target: Protein kinase C beta type (Homo sapiens) (UniProt P05771); test: Inhibition of PKCbeta2 at 10 uM
[23] = target: RAC-alpha serine/threonine-protein kinase (Homo sapiens) (UniProt P31749); test: Inhibition of AKT1 at 10 uM
[24] = target: Mitogen-activated protein kinase 1 (Homo sapiens, UniProt P28482); test: Inhibition of Erk2; how it was run: as §2
[25] = target: Serine/threonine-protein kinase PAK 2 (Homo sapiens) (UniProt Q13177); test: Inhibition of PAK2 at 10 uM
[26] = target: Aurora kinase A (Homo sapiens) (UniProt O14965); test: Inhibition of AurA at 10 uM
[27] = target: Serine/threonine-protein kinase 3 (Homo sapiens) (UniProt Q13188); test: Inhibition of MST2 at 10 uM; how it was run: as §2
[28] = Inhibition of CAMK2 at 10 uM
[29] = target: MAP kinase-activated protein kinase 5 (Homo sapiens) (UniProt Q8IW41); test: Inhibition of PRAK at 10 uM; how it was run: as §2
[30] = target: Tyrosine-protein kinase Fyn (Homo sapiens) (UniProt P06241); test: Inhibition of FYN at 10 uM; how it was run: as §2
[31] = target: Tyrosine-protein kinase ABL1 (Homo sapiens) (UniProt P00519); test: Inhibition of ABL at 10 uM
[32] = target: Interleukin-1 receptor-associated kinase 4 (Homo sapiens) (UniProt Q9NWZ3); test: Inhibition of IRAK4 at 10 uM; how it was run: as §2
[33] = target: RAF proto-oncogene serine/threonine-protein kinase (Homo sapiens) (UniProt P04049); test: Inhibition of c-Raf at 10 uM
[34] = target: Glycogen synthase kinase-3 beta (Homo sapiens) (UniProt P49841); test: Inhibition of GSK3-beta at 10 uM
[35] = target: Serine/threonine-protein kinase Chk2 (Homo sapiens) (UniProt O96017); test: Inhibition of CHK2 at 10 uM; how it was run: as §2
[36] = target: MAP/microtubule affinity-regulating kinase 3 (Homo sapiens) (UniProt P27448); test: Inhibition of c-TAK1 at 10 uM; how it was run: as §2
[37] = target: T1, Death-associated protein kinase 3; test: Inhibition of DAPK3; how it was run: as §3
[38] = target: Mitogen-activated protein kinase kinase kinase kinase 4 (Homo sapiens) (UniProt O95819); test: Inhibition of HGK at 10 uM
[39] = target: Tyrosine-protein kinase Lck (Homo sapiens) (UniProt P06239); test: Inhibition of LCK at 10 uM; how it was run: as §2
[40] = target: Serine/threonine-protein kinase Sgk1 (Homo sapiens, UniProt O00141); test: Inhibition of SGK1; how it was run: as §2
[41] = target: Protein kinase C zeta type (Homo sapiens) (UniProt Q05513); test: Inhibition of PKCzeta at 10 uM
[42] = target: Ribosomal protein S6 kinase alpha-1 (Homo sapiens) (UniProt Q15418); test: Inhibition of RSK1 at 10 uM; how it was run: as §2
[43] = target: Dual specificity tyrosine-phosphorylation-regulated kinase 1A (Homo sapiens, UniProt Q13627); test: Inhibition of […]; how it was run: as §2
[44] = target: Tyrosine-protein kinase Lyn (Homo sapiens) (UniProt P07948); test: Inhibition of LYN at 10 uM; how it was run: as §2
[45] = target: Calcium/calmodulin-dependent protein kinase type IV (Homo sapiens) (UniProt Q16566); test: Inhibition of CAMK4 at 10 uM; how it was run: as §2
[46] = target: RAC-beta serine/threonine-protein kinase (Homo sapiens) (UniProt P31751); test: Inhibition of AKT2 at 10 uM
[47] = target: MAP kinase-activated protein kinase 2 (Homo sapiens) (UniProt P49137); test: Inhibition of MAPKAPK2 at 10 uM; how it was run: as §2
[48] = Inhibition of AMPK at 10 uM
[49] = target: Insulin receptor (Homo sapiens) (UniProt P06213); test: Inhibition of INSR at 10 uM
[50] = target: Casein kinase I isoform delta (Homo sapiens, UniProt P48730); test: Inhibition of CK1delta; how it was run: as §2
[51] = target: Rho-associated protein kinase 2 (Homo sapiens) (UniProt O75116); test: Inhibition of ROCK2 at 10 uM
[52] = Inhibition of p70S6K
How it was run: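 Selectivity panel of kinases run with a commercial profiling kit according to the kit protocol. Inhibition is reported only as IC50 bands: below 1 μM, 1–10 μM, or above 10 μM.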

Sequence of Protein kinase C beta type (Homo sapiens) (P05771 2-671 limits assumed): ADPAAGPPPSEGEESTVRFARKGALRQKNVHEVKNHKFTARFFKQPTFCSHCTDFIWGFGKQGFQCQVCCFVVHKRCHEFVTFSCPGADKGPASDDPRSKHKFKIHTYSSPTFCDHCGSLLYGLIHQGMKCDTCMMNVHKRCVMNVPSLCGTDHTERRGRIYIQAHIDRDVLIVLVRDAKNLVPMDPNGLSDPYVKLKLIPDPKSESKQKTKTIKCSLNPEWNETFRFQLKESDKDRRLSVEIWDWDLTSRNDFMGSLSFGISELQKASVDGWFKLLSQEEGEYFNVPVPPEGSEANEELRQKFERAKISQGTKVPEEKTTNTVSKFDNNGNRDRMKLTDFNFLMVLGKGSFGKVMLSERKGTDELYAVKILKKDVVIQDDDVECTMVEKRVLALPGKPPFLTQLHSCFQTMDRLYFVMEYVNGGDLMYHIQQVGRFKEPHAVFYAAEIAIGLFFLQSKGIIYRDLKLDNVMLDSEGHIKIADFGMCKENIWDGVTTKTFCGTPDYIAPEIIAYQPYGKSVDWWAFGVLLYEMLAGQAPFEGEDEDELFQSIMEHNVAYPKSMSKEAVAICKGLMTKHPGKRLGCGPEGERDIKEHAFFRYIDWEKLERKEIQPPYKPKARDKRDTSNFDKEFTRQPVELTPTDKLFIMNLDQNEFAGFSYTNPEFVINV
Sequence of Serine/threonine-protein kinase Chk1 (Homo sapiens) (O14757 whole entry): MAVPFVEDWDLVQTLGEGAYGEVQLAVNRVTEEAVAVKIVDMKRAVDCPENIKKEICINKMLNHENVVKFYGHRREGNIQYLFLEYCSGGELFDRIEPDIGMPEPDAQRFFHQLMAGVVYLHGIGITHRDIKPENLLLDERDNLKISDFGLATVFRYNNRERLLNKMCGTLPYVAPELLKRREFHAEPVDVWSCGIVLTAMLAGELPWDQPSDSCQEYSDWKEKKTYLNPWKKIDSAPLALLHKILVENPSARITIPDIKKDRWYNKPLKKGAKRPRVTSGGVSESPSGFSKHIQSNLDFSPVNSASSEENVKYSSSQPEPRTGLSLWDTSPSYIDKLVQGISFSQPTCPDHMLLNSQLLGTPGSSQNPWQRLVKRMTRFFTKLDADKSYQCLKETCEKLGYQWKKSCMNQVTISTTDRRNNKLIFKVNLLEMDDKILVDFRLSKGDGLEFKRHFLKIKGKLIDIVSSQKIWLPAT
Sequence of Mitogen-activated protein kinase 3 (Homo sapiens) (P27361 whole entry): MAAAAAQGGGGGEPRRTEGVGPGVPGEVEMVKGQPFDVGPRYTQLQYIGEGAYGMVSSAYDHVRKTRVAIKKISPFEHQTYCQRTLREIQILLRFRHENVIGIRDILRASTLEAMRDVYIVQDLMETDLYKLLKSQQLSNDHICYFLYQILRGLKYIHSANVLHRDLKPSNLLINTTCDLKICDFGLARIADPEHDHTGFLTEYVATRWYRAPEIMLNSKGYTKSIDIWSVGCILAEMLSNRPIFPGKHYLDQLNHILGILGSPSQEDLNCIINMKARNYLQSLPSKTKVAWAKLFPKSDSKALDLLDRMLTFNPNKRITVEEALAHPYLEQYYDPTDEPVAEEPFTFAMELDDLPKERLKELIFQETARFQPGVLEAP
Sequence of Protein kinase C zeta type (Homo sapiens) (Q05513 whole entry): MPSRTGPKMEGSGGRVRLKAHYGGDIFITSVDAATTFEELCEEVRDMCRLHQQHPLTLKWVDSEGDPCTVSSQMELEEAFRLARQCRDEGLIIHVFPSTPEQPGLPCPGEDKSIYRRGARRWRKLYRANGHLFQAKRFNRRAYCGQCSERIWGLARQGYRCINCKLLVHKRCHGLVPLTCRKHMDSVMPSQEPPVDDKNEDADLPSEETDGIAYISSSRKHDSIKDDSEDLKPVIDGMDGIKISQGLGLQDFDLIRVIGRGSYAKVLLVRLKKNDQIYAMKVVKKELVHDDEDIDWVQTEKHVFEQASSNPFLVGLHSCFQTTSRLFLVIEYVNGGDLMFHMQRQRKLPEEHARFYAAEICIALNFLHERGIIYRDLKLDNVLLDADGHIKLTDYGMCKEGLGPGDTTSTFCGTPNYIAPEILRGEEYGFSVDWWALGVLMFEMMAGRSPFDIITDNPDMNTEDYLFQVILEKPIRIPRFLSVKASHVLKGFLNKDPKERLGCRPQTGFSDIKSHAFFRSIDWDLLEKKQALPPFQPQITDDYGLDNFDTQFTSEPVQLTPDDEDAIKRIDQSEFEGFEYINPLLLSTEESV
Sequence of MAP kinase-activated protein kinase 2 (Homo sapiens) (P49137 whole entry, looked up): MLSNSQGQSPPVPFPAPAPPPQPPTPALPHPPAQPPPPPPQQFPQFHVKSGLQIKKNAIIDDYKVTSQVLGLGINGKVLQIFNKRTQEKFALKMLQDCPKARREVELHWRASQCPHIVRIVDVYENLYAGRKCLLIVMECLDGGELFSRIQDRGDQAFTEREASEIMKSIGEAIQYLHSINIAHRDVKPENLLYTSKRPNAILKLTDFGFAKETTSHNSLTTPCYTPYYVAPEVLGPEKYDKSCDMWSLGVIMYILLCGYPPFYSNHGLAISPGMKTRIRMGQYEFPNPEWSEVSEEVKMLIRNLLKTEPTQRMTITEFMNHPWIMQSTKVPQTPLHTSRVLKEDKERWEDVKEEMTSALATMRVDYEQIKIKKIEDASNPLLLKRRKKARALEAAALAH
Sequence of Serine/threonine-protein kinase D2 (Homo sapiens) (Q9BZL6 whole entry): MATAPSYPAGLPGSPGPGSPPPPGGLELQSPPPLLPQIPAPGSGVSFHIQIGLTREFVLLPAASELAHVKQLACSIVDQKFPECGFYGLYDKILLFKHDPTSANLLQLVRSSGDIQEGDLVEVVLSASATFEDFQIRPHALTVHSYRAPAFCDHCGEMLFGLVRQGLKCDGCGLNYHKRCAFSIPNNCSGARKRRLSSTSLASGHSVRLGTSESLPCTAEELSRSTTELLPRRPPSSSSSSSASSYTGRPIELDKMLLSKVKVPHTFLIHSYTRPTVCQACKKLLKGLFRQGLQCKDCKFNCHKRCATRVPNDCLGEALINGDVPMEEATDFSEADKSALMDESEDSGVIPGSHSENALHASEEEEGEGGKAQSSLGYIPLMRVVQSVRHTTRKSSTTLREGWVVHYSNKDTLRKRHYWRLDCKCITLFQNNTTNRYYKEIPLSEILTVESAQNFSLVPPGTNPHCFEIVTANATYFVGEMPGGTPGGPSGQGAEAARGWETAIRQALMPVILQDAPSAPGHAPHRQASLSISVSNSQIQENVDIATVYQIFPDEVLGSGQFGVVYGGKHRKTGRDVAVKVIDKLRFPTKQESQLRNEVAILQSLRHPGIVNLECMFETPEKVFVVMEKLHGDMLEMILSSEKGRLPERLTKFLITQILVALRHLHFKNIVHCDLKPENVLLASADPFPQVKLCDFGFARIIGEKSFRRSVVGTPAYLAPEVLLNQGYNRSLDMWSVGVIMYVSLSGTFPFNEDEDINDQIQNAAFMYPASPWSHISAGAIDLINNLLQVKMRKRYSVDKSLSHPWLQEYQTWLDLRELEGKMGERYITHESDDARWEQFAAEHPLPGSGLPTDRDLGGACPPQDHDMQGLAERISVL
Sequence of Ribosomal protein S6 kinase alpha-1 (Homo sapiens) (Q15418 whole entry): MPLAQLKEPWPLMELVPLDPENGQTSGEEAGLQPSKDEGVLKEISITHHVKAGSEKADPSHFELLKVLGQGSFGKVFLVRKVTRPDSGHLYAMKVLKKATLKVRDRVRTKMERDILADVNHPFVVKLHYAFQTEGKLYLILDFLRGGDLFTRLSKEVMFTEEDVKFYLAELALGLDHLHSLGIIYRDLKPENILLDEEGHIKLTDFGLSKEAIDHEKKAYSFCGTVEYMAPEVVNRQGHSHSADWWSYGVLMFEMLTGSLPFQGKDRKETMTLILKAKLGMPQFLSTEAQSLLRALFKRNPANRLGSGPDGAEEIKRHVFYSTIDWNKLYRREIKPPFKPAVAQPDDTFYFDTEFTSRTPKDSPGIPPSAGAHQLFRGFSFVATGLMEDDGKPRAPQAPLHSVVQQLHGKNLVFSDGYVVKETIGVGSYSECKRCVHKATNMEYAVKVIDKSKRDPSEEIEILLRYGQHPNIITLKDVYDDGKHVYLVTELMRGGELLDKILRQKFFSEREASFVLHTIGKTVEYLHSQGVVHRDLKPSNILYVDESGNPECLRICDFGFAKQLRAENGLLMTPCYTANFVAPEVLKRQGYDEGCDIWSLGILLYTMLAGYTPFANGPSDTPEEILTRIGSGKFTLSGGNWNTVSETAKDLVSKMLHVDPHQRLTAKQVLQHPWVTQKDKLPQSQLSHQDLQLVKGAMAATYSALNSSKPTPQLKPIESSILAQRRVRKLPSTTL
Sequence of Mitogen-activated protein kinase 1 (P28482 whole entry): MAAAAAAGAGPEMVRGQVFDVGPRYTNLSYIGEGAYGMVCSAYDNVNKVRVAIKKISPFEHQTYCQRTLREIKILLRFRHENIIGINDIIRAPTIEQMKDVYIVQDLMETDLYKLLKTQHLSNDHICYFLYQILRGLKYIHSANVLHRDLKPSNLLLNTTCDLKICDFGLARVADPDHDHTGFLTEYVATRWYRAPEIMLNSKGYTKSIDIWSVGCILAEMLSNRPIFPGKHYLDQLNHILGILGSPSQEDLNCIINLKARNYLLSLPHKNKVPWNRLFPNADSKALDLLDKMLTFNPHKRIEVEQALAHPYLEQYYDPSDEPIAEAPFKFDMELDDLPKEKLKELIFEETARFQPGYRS

Work on Cc1c(O)ccc2c(CN3CCN(C)CC3)cc(=O)oc12 yielded an inhibition [1] of 54% and an inhibition [2] of 12%.

O=C1OC(c2cccc(Cl)c2[N+](=O)[O-])=N/C1=C\c1cccnc1 gave an inhibition [1] of 58% and an inhibition [2] of 3%.

For Cc1ccc2nc(-c3ccncc3)cc(C(=O)O)c2c1, the inhibition [1] was 58% and the inhibition [2] was 3%.

In the case of O=C1OC(C23CC4CC(CC(C4)C2)C3)=N/C1=C\c1cccnc1, the inhibition [1] is reported as 58% and the inhibition [2] is reported as 3%.

Molecule O=C1OC(c2ccccc2)=N/C1=C\c1cccnc1 has an inhibition [1] of 84% and an inhibition [2] of 71%.

Work on Cc1ccccc1C1=N/C(=C\c2cccnc2)C(=O)O1 yielded an inhibition [1] of 58% and an inhibition [2] of 3%.

For O=C1OC(/C=C/c2ccccc2)=NC/1=C\c1cccnc1, the inhibition [3] was “inactive”, the IC50 [4] was greater than 10 µM and the inhibition [1] was 58%. For the same molecule, the inhibition [5] was “inactive”, the inhibition [6] was “inactive” and the inhibition [7] was “inactive”. For the same molecule, the inhibition [8] was “inactive”, the inhibition [9] was “inactive” and the inhibition [10] was “inactive”. For the same molecule, the IC50 [11] was less than 1 µM, the inhibition [12] was “inactive” and the inhibition [2] was 3%. For the same molecule, the inhibition [13] was “inactive”, the inhibition [14] was “inactive” and the inhibition [15] was “inactive”. For the same molecule, the inhibition [16] was “inactive”, the inhibition [17] was “inactive” and the inhibition [18] was “inactive”. For the same molecule, the inhibition [19] was “inactive”, the IC50 [20] was greater than 10 µM and the inhibition [21] was “inactive”. The inhibition [22] was “inactive”, the inhibition [23] was “inactive” and the IC50 [24] was greater than 10 µM. For the same molecule, the inhibition [25] was “inactive”, the inhibition [26] was “inactive” and the inhibition [27] was “inactive”. The inhibition [28] was “inactive”, the inhibition [29] was “inactive” and the inhibition [30] was “inactive”. The inhibition [31] was “inactive”, the inhibition [32] was “inactive” and the inhibition [33] was “inactive”. For the same molecule, the inhibition [34] was “inactive”, the inhibition [35] was “inactive” and the inhibition [36] was “inactive”. For the same molecule, the IC50 [37] was less than 1 µM, the inhibition [38] was “inactive” and the inhibition [39] was “inactive”. For the same molecule, the IC50 [40] was greater than 10 µM, the inhibition [41] was “inactive” and the inhibition [42] was “inactive”. For the same molecule, the IC50 [43] was greater than 10 µM, the inhibition [44] was “inactive” and the inhibition [45] was “inactive”. The inhibition [46] was “inactive”, the inhibition [47] was “inactive” and the inhibition [48] was “inactive”. For the same molecule, the inhibition [49] was “inactive”, the IC50 [50] was greater than 10 µM and the inhibition [51] was “inactive”. It also gave an IC50 [52] of less than 10 µM.

Molecule Cc1cccc2c(C(=O)O)cc(-c3ccncc3)nc12 has an inhibition [1] of 72% and an inhibition [2] of 2%.
